Experimental data collected from several papers.
Lines come from different studies, so protocols differ. ≈ marks a conversion by molar mass, not a printed value.

With `C[C@@H]1[C@H](O)[C@@H](C)/C=C/C=C/C=C/C=C/C=C/C=C/C=C/[C@H](O[C@@H]2O[C@H](C)[C@@H](O)[C@H](N)[C@@H]2O)C[C@@H]2O[C@](O)(C[C@@H](O)C[C@@H](O)[C@H](O)CC[C@@H](O)C[C@@H](O)CC(=O)O[C@H]1C)C[C@H](O)[C@H]2C(=O)O` the IC50 was 17.9 µM (Leishmania tropica; parasite growth, MTT; 72 h, promastigote).
With `Cc1ccc(COc2ccc(C3Oc4ccccc4C=C3[N+](=O)[O-])cc2)cc1` (stereo not drawn) the IC50 was 150 µg/mL (Leishmania tropica; parasite growth; THP-1; 72 h, intracellular, amastigote).
`Cc1ccc(N=Nc2c(N)nn3c(-c4ccc(C)cc4)cc(-c4ccc(OCc5ccccc5)cc4)nc23)cc1` gave an MFC of 250 µg/mL (≈ 477 µM) (Saccharomyces cerevisiae; microbial killing, broth dilution; ATCC9763).
For `CCCCN1CN(CC(=O)O)CSC1=S`, the IC50 was 94.1 µM (Leishmania tropica; parasite growth, MTT; 48 h, promastigote).
`CCOC(=O)C1=C(CN2CCC(C(=O)Nc3ccccc3B(O)O)C2)NC(c2nccs2)=NC1c1ccc(F)cc1Br` (stereo not drawn) gave an EC50 of 1.97 µM (Hepatitis B virus; viral replication, inhibitor, qPCR; HepDES19; 72 h).
For `CNC(=S)NN=Cc1ccc(OC)c(OC)c1`, the IC50 was 258 µM (Leishmania tropica; parasite growth, MTT; 72 h, promastigote).
The IC50 of `O=[N+]([O-])C1=Cc2ccccc2OC1c1cccc(Br)c1` (stereo not drawn) is reported as 171 µg/mL (Leishmania tropica; parasite growth; THP-1; 72 h, intracellular, amastigote).
For `CCOC(=O)C1=C(CN2CCC[C@@H]2C(=O)Nc2cccc(B(O)O)c2)NC(c2nccs2)=N[C@@H]1c1ccc(F)cc1Br`, the EC50 was 2.6 µM (Hepatitis B virus; viral replication, inhibitor, qPCR; HepDES19; 72 h).
The IC50 of `O=[N+]([O-])C1=Cc2ccccc2OC1c1ccccc1Cl` (stereo not drawn) is reported as 164 µg/mL (Leishmania tropica; parasite growth; THP-1; 72 h, intracellular, amastigote).
With `C[C@@H]1[C@H](O)[C@@H](C)/C=C/C=C/C=C/C=C/C=C/C=C/C=C/[C@H](O[C@@H]2O[C@H](C)[C@@H](O)[C@H](N)[C@@H]2O)C[C@@H]2O[C@](O)(C[C@@H](O)C[C@@H](O)[C@H](O)CC[C@@H](O)C[C@@H](O)CC(=O)O[C@H]1C)C[C@H](O)[C@H]2C(=O)O` the MIC was 0.25 µg/mL (≈ 0.271 µM) (Saccharomyces cerevisiae; microbial growth, broth dilution; BY4741; 48 h).
`CNC(=S)NN=Cc1ccc([N+](=O)[O-])cc1` gave an IC50 of 240 µM (Leishmania tropica; parasite growth, MTT; 72 h, promastigote).
With `CCOC(=O)C1=C(CN2CCC(C(=O)Nc3cccc(B4OC(C)(C)C(C)(C)O4)c3)C2)NC(c2nccs2)=NC1c1ccc(F)cc1Br` (stereo not drawn) the EC50 was 0.87 µM (Hepatitis B virus; viral replication, inhibitor, qPCR; HepDES19; 72 h).
With `COc1ccc(N=Nc2c(N)nn3c(-c4ccco4)cc(-c4ccc(OCc5ccccc5)cc4)nc23)cc1` the MFC was 125 µg/mL (≈ 242 µM) (Saccharomyces cerevisiae; microbial killing, broth dilution; ATCC9763).
`CNC(=S)NN=Cc1ccc(F)cc1` has an IC50 of 762 µM (Leishmania tropica; parasite growth; J774.A1; 72 h, intracellular, amastigote).
`Cc1ccc(C2Oc3ccccc3C=C2[N+](=O)[O-])cc1` (stereo not drawn) gave an IC50 of 164 µg/mL (Leishmania tropica; parasite growth; THP-1; 72 h, intracellular, amastigote).
With `Cc1ccc(-c2cc(-c3ccc(OCc4ccccc4)cc3)nc3c(N=Nc4ccc(F)cc4)c(N)nn23)cc1` the MFC was 125 µg/mL (≈ 236 µM) (Saccharomyces cerevisiae; microbial killing, broth dilution; ATCC9763).
For `CNC(=S)NN=Cc1ccc(OC)cc1`, the IC50 was 22.7 µM (Leishmania tropica; parasite growth; J774.A1; 72 h, intracellular, amastigote).
`COc1ccc(N=Nc2c(N)nn3c(-c4ccc(Cl)cc4Cl)cc(-c4ccc(OCc5ccccc5)cc4)nc23)cc1` has an MFC of 500 µg/mL (≈ 840 µM) (Saccharomyces cerevisiae; microbial killing, broth dilution; ATCC9763).
`COc1ccc(C=NNC(=S)Nc2cccnc2)cc1OC` gave an IC50 of greater than 1000 µM (Leishmania tropica; parasite growth; J774.A1; 72 h, intracellular, amastigote).
With `CCOC(=O)C1=C(CN2CCN(Cc3ccc(B(O)O)cc3)CC2)NC(c2nccs2)=NC1c1ccc(F)cc1Br` (stereo not drawn) the EC50 was 0.97 µM (Hepatitis B virus; viral replication, inhibitor, qPCR; HepDES19; 72 h).
For `O=[N+]([O-])C1=Cc2ccccc2OC1c1cccc(OCc2ccc([N+](=O)[O-])cc2)c1` (stereo not drawn), the IC50 was 144 µg/mL (Leishmania tropica; parasite growth; THP-1; 72 h, intracellular, amastigote).
`CC(=O)N1CCN(c2ccc(OCC3COC(Cn4ccnc4)(c4ccc(Cl)cc4Cl)O3)cc2)CC1` (stereo not drawn) gave an MFC of 15.6 µg/mL (≈ 29.4 µM) (Saccharomyces cerevisiae; microbial killing, broth dilution; ATCC9763).
For `S=C(NN=Cc1ccc(Br)cc1)Nc1cccnc1`, the IC50 was 475 µM (Leishmania tropica; parasite growth; J774.A1; 72 h, intracellular, amastigote).
`CCOC(=O)C1=C(CN2CCC(C(=O)Nc3ccc(B(O)O)cc3)C2)NC(c2nccs2)=NC1c1ccc(F)cc1Br` (stereo not drawn) has an EC50 of 0.5 µM (Hepatitis B virus; viral replication, inhibitor, qPCR; HepDES19; 72 h).
With `O=[N+]([O-])C1=Cc2ccccc2OC1c1ccccc1OCc1ccccc1Cl` (stereo not drawn) the IC50 was 171 µg/mL (Leishmania tropica; parasite growth; THP-1; 72 h, intracellular, amastigote).
`COc1ccc(N=Nc2c(N)nn3c(-c4ccc(C)cc4)cc(-c4ccc(OCc5ccccc5)cc4)nc23)cc1` has an MFC of 125 µg/mL (≈ 231 µM) (Saccharomyces cerevisiae; microbial killing, broth dilution; ATCC9763).
For `CCOC(=O)C1=C(CN2CCC[C@@H]2C(=O)Nc2ccc(B(O)O)cc2)NC(c2nccs2)=N[C@@H]1c1ccc(F)cc1Br`, the EC50 was 3.93 µM (Hepatitis B virus; viral replication, inhibitor, qPCR; HepDES19; 72 h).
`Cc1ccc(N=Nc2c(N)nn3c(-c4ccc(Cl)cc4Cl)cc(-c4ccc(OCc5ccccc5)cc4)nc23)cc1` gave an MFC of 125 µg/mL (≈ 216 µM) (Saccharomyces cerevisiae; microbial killing, broth dilution; ATCC9763).
`CNC(=S)NN=Cc1ccc(C)cc1` gave an IC50 of 1050 µM (Leishmania tropica; parasite growth, MTT; 72 h, promastigote).
The MIC of `OC(Cn1cncn1)(Cn1cncn1)c1ccc(F)cc1F` is reported as 4 µg/mL (≈ 13.1 µM) (Saccharomyces cerevisiae; microbial growth, broth dilution; BY4741; 48 h).
With `O=[N+]([O-])C1=Cc2ccccc2OC1c1ccc(Cl)cc1` (stereo not drawn) the IC50 was 155 µg/mL (Leishmania tropica; parasite growth; THP-1; 72 h, intracellular, amastigote).
With `Cc1ccc(N=Nc2c(N)nn3c(-c4ccco4)cc(-c4ccc(OCc5ccccc5)cc4)nc23)cc1` the MFC was 62.5 µg/mL (≈ 125 µM) (Saccharomyces cerevisiae; microbial killing, broth dilution; ATCC9763).
The EC50 of `CCOC(=O)C1=C(CN2CCN(Cc3cccc(B(O)O)c3)CC2)NC(c2nccs2)=NC1c1ccc(F)cc1Br` (stereo not drawn) is reported as 1.27 µM (Hepatitis B virus; viral replication, inhibitor, qPCR; HepDES19; 72 h).
